Bounds are passed on as bounds.

Usually IC50 stands for the point on the concentration scale where inhibition reaches its midpoint. One may read the inhibition as the change of the read-out against control, counted positive when it falls.

The first test has as its target T1, S-adenosylmethionine decarboxylase proenzyme (Homo sapiens, UniProt P17707).
T1 sequence (P17707 whole entry): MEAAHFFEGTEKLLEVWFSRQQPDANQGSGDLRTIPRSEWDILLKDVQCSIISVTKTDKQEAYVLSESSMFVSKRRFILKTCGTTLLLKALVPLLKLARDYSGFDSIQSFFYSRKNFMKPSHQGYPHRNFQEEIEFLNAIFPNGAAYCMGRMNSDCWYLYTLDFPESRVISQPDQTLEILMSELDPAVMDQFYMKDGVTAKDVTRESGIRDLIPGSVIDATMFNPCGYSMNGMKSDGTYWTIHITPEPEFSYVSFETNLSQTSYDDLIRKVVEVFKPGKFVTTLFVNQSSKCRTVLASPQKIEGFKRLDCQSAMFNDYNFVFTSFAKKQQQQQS
Briefly: Inhibition of human C-terminal His-tagged AdoMetDC assessed as release of 14CO2 from S-adenosyl-L-[carboxy-14C]methionine. The essentials:
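Enzyme: human AdoMetDC from a pQE30 plasmid with the (H)6 tag at the C-terminus in place of the terminal -QQQQQS. Expressed in E. coli JM109 with IPTG induction overnight at 15 °C, then purified on Talon resin and Sephadex G-75 in putrescine-containing buffer. Assay used 1 nM enzyme, no inhibitor plus at least five inhibitor concentrations. IC50 came from curve fits of concentration versus % inhibition.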
On to `Cc1nc2c(N)ncnc2n1[C@@H]1O[C@H](C[S+](C)C)[C@@H](O)[C@H]1O`, for which the IC50 was determined as 3000 nM.

For the compound `CNc1nc2c(N)ncnc2n1[C@@H]1O[C@H](CN(C)CCCCON)[C@@H](O)[C@H]1O`, the half-inhibitory concentration (IC50) was found to be 49 nM.

Another test has as its target T2, S-adenosylmethionine decarboxylase proenzyme (Homo sapiens) (UniProt P17707).
T2 sequence (whole entry): T1 sequence (P17707 whole entry)
Briefly: Inhibition of human C-terminal His-tagged AdoMetDC assessed as release of 14CO2 from S-adenosyl-L-[carboxy-14C]methionine at 100 uM.
In the case of `CN(CCON)C[C@H]1O[C@@H](n2c(-c3ccccc3)nc3c(N)ncnc32)[C@H](O)[C@@H]1O`, the inhibition was under 5%.

For `CN(CCN)C[C@H]1O[C@@H](n2cnc3c(N)ncnc32)[C@H](O)[C@@H]1O`, the inhibition was under 5%.

For the compound `CN(CCNC(=N)N)C[C@H]1O[C@@H](n2cnc3c(N)ncnc32)[C@H](O)[C@@H]1O`, the inhibition is under 5%.

In the case of `CNCCNC[C@H]1O[C@@H](n2c(C)nc3c(N)ncnc32)[C@H](O)[C@@H]1O`, the inhibition is under 5%.

Regarding `CNCCNC[C@H]1O[C@@H](n2cnc3c(N)ncnc32)[C@H](O)[C@@H]1O`, the inhibition is under 5%.

On to `CN(CCCN)C[C@H]1O[C@@H](n2c(-c3ccccc3)nc3c(N)ncnc32)[C@H](O)[C@@H]1O`, for which the inhibition is under 5%.

As for `CNCCCNC[C@H]1O[C@@H](n2c(NC)nc3c(N)ncnc32)[C@H](O)[C@@H]1O`, the inhibition is under 5%.

Take `CN(CCCCON)C[C@H]1O[C@@H](n2c(-c3ccccc3)nc3c(N)ncnc32)[C@H](O)[C@@H]1O`: the inhibition was under 5%.

Regarding `Cc1nc2c(N)ncnc2n1[C@@H]1O[C@H](CN(C)CC(N)=O)[C@@H](O)[C@H]1O`, the inhibition is under 5%.

With `CNCCCNC[C@H]1O[C@@H](n2c(-c3ccccc3)nc3c(N)ncnc32)[C@H](O)[C@@H]1O`, the inhibition was under 5%.

For the origin of these results see ChEMBL document CHEMBL1140908, “New insights into the design of inhibitors of human S-adenosylmethionine decarboxylase: studies of adenine C8 substitution in structural analogues of S-adenosylmethionine” (J Med Chem, 2009).
